Screens (PubChem)
CXCR6 inh – inhibitors of human CXCR6 receptor; CHO-K1 PathHunter CXCR6 beta-arrestin, luminescence; inhibition, % at 20 µM; 0.36% of 360,000 active; AID 602244; in the data active = inhibition above about 34%, passing the limit was not always enough;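 also: antagonist mode with CXCL16 agonist at 10 nM final; 0% = 10 nM CXCL16 with DMSO and 100% = unstimulated wells without agonist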
CCR6 antag – antagonists of human CCR6 receptor; P51684; inhibition, % at 20 µM; CHO-K1 CCR6 PathHunter beta-arrestin, luminescence, CCL20-stimulated; AID 493098; 0.49% of 340,000 active;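 active = compounds whose inhibition of the agonist-driven luminescence signal at 20 µM reaches about 50%, limit read from the data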;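 also: cells stimulated with CCL20 at 14 nM final; plate controls were DMSO with CCL20 for no effect and DMSO without agonist for full effect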
Target sequence (P51684 whole entry, looked up): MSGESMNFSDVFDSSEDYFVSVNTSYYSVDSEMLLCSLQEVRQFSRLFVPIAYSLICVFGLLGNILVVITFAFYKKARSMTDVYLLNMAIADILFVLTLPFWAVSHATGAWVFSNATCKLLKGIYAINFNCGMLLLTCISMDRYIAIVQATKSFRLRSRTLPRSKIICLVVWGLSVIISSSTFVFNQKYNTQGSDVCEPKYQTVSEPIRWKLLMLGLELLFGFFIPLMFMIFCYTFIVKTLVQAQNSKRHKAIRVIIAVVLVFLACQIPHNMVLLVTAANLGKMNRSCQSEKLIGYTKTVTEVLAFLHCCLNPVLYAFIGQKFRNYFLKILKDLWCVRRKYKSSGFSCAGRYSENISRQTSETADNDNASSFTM
APJ agonist – APJ receptor agonism; CHO-K1 APJ PathHunter beta-arrestin, luminescence; 0% DMSO wells, 100% apelin; activation, % at 20 µM; 0.11% of 330,000 active;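 active = activation more than six SD over the plate average, tested at 20 µM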;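 also: 0% = DMSO alone and 100% = apelin-13 at 10 nM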
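Material: CHO-K1 APJ beta-arrestin complementation cell line; Input: cell density 1000 per well; Incubation: compound stimulation 90 min at 25 °C, detection 60 min; Signal: luminescence from split beta-galactosidase complementation, Galacton Star/Emerald II substrate; Controls: DMSO-only wells as negative, 10 nM Apelin-13 as positive control.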
HTR2A ag – agonists of mouse serotonin 5-HT2A receptor (HTR2A); P35363; CHO-K1 mHTR2A beta-arrestin complementation, luminescence; percent of 30 µM serotonin response; activation, % at 7.6 µM; 0.66% of 360,000 active;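 active = activation above a run cutoff, the mean activation of all tested compounds plus 3 SD, cut at about 14% in these data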;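 also: 0% = plate median of compound wells and 100% = 30 µM serotonin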
APJ antag – APJ receptor antagonism. P35414. CHO-K1 APJ beta-arrestin complementation, luminescence. inhibition, % at 20 µM. 0.32% of 330,000 active. AID 2521;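 active = inhibition above about 40% at 20 µM, limit read from the data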;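 also: cells challenged with 10 nM apelin-13 agonist together with compound; plate controls were apelin-13 plus DMSO wells for no effect and DMSO wells lacking apelin-13 for full effect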
EBI2 antag – blocks human EBI2 receptor beta-arrestin signaling; 0.81% of 360,000 active; EBI2 beta-arrestin recruitment, luminescence, 7a,25-OHC stimulated; P32249; inhibition, % at 5 µM; in the data active = inhibition above about 38%;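 also: enzyme fragment complementation signal reports receptor beta-arrestin coupling in cells; 0% = agonist plus DMSO wells and 100% = wells without agonist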
APJ ag confirm – confirmation of human APJ apelin receptor agonists | shares compounds with APJ agonist | CHO-K1 APJ PathHunter beta-arrestin, luminescence | activation, % at 20 µM | 10% of 310 active;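 active = activation above 40%, taking the highest of four retests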;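 also: plate controls were DMSO wells for no effect and apelin-13 at 10 nM for full effect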
Active calls of the source: *; / = not tested or not shown. The list is not random: actives were taken first. Their share in the collection is about 2.1%.

SMILES | CXCR6 inh | CCR6 antag | APJ agonist | HTR2A ag | APJ antag | EBI2 antag | APJ ag confirm
COc1nc(Cl)cn(-c2ccc(C)cc2)c1=O | -4 | 7 | -2 | 0 | -13 | -3 | /
N/C(=N\OC(=O)c1cc(-c2ccccc2)nc2ccccc12)c1ccc(Cl)cc1 | -12 | -16 | 16* | 1 | -16 | -6 | 20
C=CCNc1nc(NCc2cccc(OC)c2)c2sc(-c3ccccc3)cc2n1 | 18 | / | / | -2 | / | 57* | /
CCN(CC)c1ccc2c(c1)oc(=O)c1c(Cl)cc(=O)oc12 | 60* | 47 | 0 | -5 | 31 | 62* | /
CN1CCN(c2ccc(NC(=S)NC(=O)c3cccc4ccccc34)cc2)CC1 | -1 | 0 | 28* | -10 | -9 | 13 | -1
COC(=O)C[C@H](NC(=O)Cn1cc(C)c(=O)[nH]c1=O)C(=O)OC | -9 | 4 | / | -3 | / | -5 | /
Cc1ccc2nc(/C(C#N)=C\c3ccc([N+](=O)[O-])o3)[nH]c2c1 | -1 | -21 | 95* | 12 | -45 | 37 | 13
CC(C)CNc1ncnc2c1ncn2[C@H]1CN(Cc2cccs2)C[C@@H](CO)O1 | -6 | / | / | -3 | / | -2 | /
CCn1c(CC(=O)Nc2ccc(C)c(Cl)c2)nnc1SCC(=O)Nc1nc(C)cs1 | -8 | 3 | 20* | 3 | -14 | -1 | 5
N#Cc1ccccc1OCC(=O)Nc1c(C(=O)C2CC2)oc2ccccc12 | -1 | 0 | 40* | -4 | -7 | 25 | 7
Cc1ccc(S(=O)(=O)N2C(=O)CCC2C(=O)O/N=C(\N)c2cccc([N+](=O)[O-])c2)cc1 (stereo not drawn) | -36 | -41 | 37* | 2 | -132 | -9 | 23
COc1ccccc1C/C(N)=N/OC(=O)c1cccc([N+](=O)[O-])c1 | -11 | -17 | 11* | -9 | -95 | -7 | 37
COc1cc(S(=O)(=O)N2CCN(Cc3ccc4c(c3)OCO4)CC2)ccc1NC(C)=O | -2 | / | 16* | -1 | -5 | -2 | -4
O=C(OCn1ncc(Br)c(Br)c1=O)c1ccc(F)cc1 | 47* | 44 | -1 | -5 | 21 | 50* | /
COc1cc(CC(=O)N(C)CC(=O)Nc2cc(C)ccc2C)cc(OC)c1OC | 6 | -6 | 0 | 5 | -16 | 8 | /
Cc1cccc(NS(=O)(=O)c2ccc(C)c(C(=O)N(C)C3CCN(C)CC3)c2)c1 | -6 | 4 | -5 | -4 | 6 | -6 | /
O=[N+]([O-])c1ccc2nc(-c3ccc(Cl)cc3)[nH]c2c1 | -6 | -24 | 14* | -2 | -15 | 11 | 31
O=C(Cn1c(CO)nc2ccccc21)Nc1ccc2c(c1)OCCCO2 | -4 | -9 | -4 | 6 | -2 | -2 | /
O=C(c1ccco1)N1CCN(Cc2c(Cl)cccc2Cl)CC1 | -3 | -11 | -5 | -1 | 9 | -10 | /
N#C/C(=C\c1ccc([N+](=O)[O-])o1)c1nc2ccccc2[nH]1 | / | 3 | 42* | / | -15 | / | 6
Cc1cccc(C(=O)N/C(=C\c2ccco2)C(=O)N2CCCC2)c1 | -1 | -3 | -5 | 7 | -20 | 11 | /
Cc1ccc(-c2ccc(/C=C3\C(=O)ON=C3c3ccccc3)o2)c([N+](=O)[O-])c1 | 25 | 62* | 16* | 5 | -7 | -1 | 25
N=c1c(C(=O)NC2CCCCC2)cc2c(=O)n3ccccc3nc2n1CCc1ccccc1 | 2 | 19 | 20* | -3 | -8 | 10 | -2
C=CCN(CC=C)C(=S)NC(=O)c1ccc(OC)cc1 | 8 | 24 | -4 | 4 | 17 | -4 | /
CC1(C)CC(N=C2C([N+](=O)[O-])=CC=C3C2=NC2(CCCCC2)N3O)CC(C)(C)N1 | 7 | 13 | -2 | -6 | -21 | 4 | /
SMILES | CXCR6 inh | CCR6 antag | APJ agonist | HTR2A ag | APJ antag | EBI2 antag | APJ ag confirm
CC(=O)NNC(=S)NC(=O)C(c1ccccc1)c1ccccc1 | 9 | 30 | -4 | 1 | 16 | 13 | /
O=C(Nc1ccncc1)c1cc2ccccc2cc1O | -40 | -32 | 47* | 2 | -213 | -35 | 33
CC(C)C[C@@H](CO)N(Cc1ccccc1)S(=O)(=O)N(Cc1ccccc1)[C@H](CO)CC(C)C | -7 | -30 | 11* | 4 | -30 | 10 | 18
CCCCC1=CC2=CC(=O)C(C)(OC(=O)CC)C(=O)C2=CN1C1CCCCC1 (stereo not drawn) | -6 | 2 | 125* | 4 | -25 | 2 | 54*
COC(=O)c1ccc2c(=O)n(CCCCCC(=O)N3CCN(c4ccc(F)cc4)CC3)c(=O)[nH]c2c1 | -10 | -8 | 47* | 2 | -35 | -34 | 35
Cc1ccc(S(=O)(=O)N(C)c2ccc(C(=O)Nc3ccc(C)cn3)cc2)cc1 | -8 | 8 | -1 | -5 | 2 | 14 | /
Cc1cccc(NC(=O)CN2C(=O)N/C(=C/c3ccc(C)o3)C2=O)c1 | -5 | 17 | / | 0 | / | -5 | /
O=C1C=C(N2CCOCC2)CCC1 | -1 | -3 | -3 | -2 | -54 | 0 | /
COC(=O)[C@@]1(C)[C@H]2C(=O)N(C)C(=O)[C@H]2[C@H]2CN=C(SCc3ccc(Cl)cc3)N21 | 2 | 14 | / | 1 | / | -4 | /
Cn1c(NCc2c[nH]c3ccccc23)nc2ccccc21 | -9 | -11 | 22* | 0 | -14 | -37 | 25
O=C(Cn1cc(C(F)(F)F)cc(Cl)c1=O)Nc1cccc(S(=O)(=O)N2CCCCC2)c1 | 2 | 8 | -3 | -9 | -1 | -9 | /
CS(=O)(=O)c1cnc(-c2ccccc2)nc1Sc1ccc(F)cc1 | 0 | -3 | 18* | -1 | -17 | -23 | 13
N#Cc1cc(N2CCCCC2)c([N+](=O)[O-])cc1C#N | 4 | -9 | -1 | 5 | -12 | 4 | /
O=C(NCCCn1ccnc1)c1sc2cc([N+](=O)[O-])ccc2c1Cl | -10 | / | / | 1 | / | -23 | /
O=C(C1CCC(CNS(=O)(=O)c2cccs2)CC1)N1CCN(c2ccc(Cl)cc2)CC1 (stereo not drawn) | -13 | -7 | 26* | 6 | -40 | -32 | 20
C/C(=N\NC(=S)NCc1ccccc1)c1ccc(C(C)(C)C)cc1 | 39 | 62* | -7 | 6 | 34 | 37 | /
CCn1c(-c2ccccc2Cl)nn(CC(=O)Nc2cc(Cl)ccc2Cl)c1=S | 3 | 8 | -3 | 0 | 2 | 13 | /
